Values without a mark were called inactive. Results filed as inconclusive are left out. Activity calls are given as the source filed them.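 Rule for the calls, unless noted: active = growth inhibition above 25% in both replicates, a cutoff set 3 SD above the mean; inconclusive = above 25% in only one replicate; inactive = the rest.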
Tests used:
[1] = OD615 S. cerevisiae growth inhibition, permissive medium, pilot counter-assay, permissive growth control for S. cerevisiae lifespan shortening project (AID 705); conditions: OD615, 24 h, at 10 µM, stronger effect = higher value
Procedure, shortened: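 Material: engineered DeaD yeast; compound dosing: one dose 10 µM, DMSO 0.25% final; measure: yeast growth inhibition indicated by reduced 24 h OD615; detection: OD615 turbidity read; incubation: cells pre-grown 4 h, then 24 h compound exposure, 30 °C humidified; medium: permissive synthetic complete medium with raffinose and galactose carbon sources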

[2] = Restrictive medium S. cerevisiae growth inhibition, OD615, pilot screen of yeast lifespan reduction project, restrictive growth control (AID 706;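 active = growth inhibition above a set limit, 3 SD over mean compound inhibition, in both replicates, cut at about 43% in these data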;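 note: modified DeaD lifespan yeast strain shifted to restrictive glucose medium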); conditions: OD615, 48 h, at 10 µM, stronger effect = higher value
Procedure, shortened: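 material = engineered S. cerevisiae DeaD strain | medium = glucose-based CSMM-D restrictive medium | times = 4 h pre-incubation, 48 h exposure at 30 °C | technique = OD615 absorbance reading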

[3] = viability gain of MRP-1-high H69AR cells under doxorubicin, pilot screen, MRP-1 activator project, CellTiter-Glo, duplicate (AID 807;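 active = viability increase at or above a cutoff of the median across tested compounds plus 3 SD, cut at about 8.5% in these data, passing the limit was not always enough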;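 note: compound pretreatment 18-22 h then 72 h combined with doxorubicin; 0% = doxorubicin alone and 100% = vehicle without doxorubicin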); conditions: H69AR viability with doxorubicin, CellTiter-Glo luminescence; at 10 µM; stronger effect = higher value
[4] = growth suppression of beta-catenin knockout HCT116, pilot screen, human colon tumor cells (AID 823;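 active = cell viability at or below a set limit in both duplicate runs, the limit being the all-compound median minus 4 SD, cut at about 23% in these data, passing the limit was not always enough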;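 note: 0% = wells killed by 20 µM Hyamine and 100% = untreated DMSO cell wells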); conditions: CellTiter-Glo, 60 h, at 10 µM, stronger effect = lower value
[5] = growth suppression of PTEN-deleted HCT116, pilot screen, cell-based, HCT116 clonal line, CellTiter-Glo (AID 824;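 active = viability at or below 27.92% in each of two runs, the all-compound median minus 4 SD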;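 note: 0% = 20 µM Hyamine control and 100% = vehicle cell control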); conditions: 60 h, at 10 µM, stronger effect = lower value
[6] = inhibitors of the yeast RAM network, pilot screen, dse1pr::URA3 reporter, 5-FOA selection (AID 869;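 active = inhibition over a set limit, the all-compound mean plus 3 SD, in both replicate runs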;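 note: 0% = DMSO wells with no growth and 100% = 10 µM 1-NA-PP1 with full growth; RAM network block rescues cells from 5-FOA so hits raise OD615 growth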); conditions: S. cerevisiae dse1pr::URA3 5-FOA growth, OD615, 2 d; at 10 µM; stronger effect = higher value; strain carries analog-sensitive mutant Cbk1 kinase
[7] = RAM signaling pathway blockade in yeast – S. cerevisiae, Pdr1DBD-CYC8 efflux-inhibited sensitized strain, primary screen (AID 1298;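 active = RAM network inhibition above 8.4% in each of two replicates, 3 SD over the compound average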;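 note: 0% = DMSO untreated cells without growth and 100% = 10 µM 1-NA-PP1 full growth; higher means more yeast growth rescued from 5-FOA killing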); conditions: S. cerevisiae cbk1-as DSE1-URA3 strain, 5-FOA growth OD615, 2 d; at 50 µM; stronger effect = higher value

Row | SMILES | growth inhibition [1] | growth inhibition [2] | viability increase [3] | viability [4] | viability [5] | inhibition [6] | RAM network inhibition [7]
1 | COc1ccc(C(=O)NCc2cn3ccsc3n2)cc1OC | -9.73% | -1.42% | -1.54% | 105% | 94.6% | 2.29% | 2.63%
2 | CCC(Sc1nc(=O)cc(N)n1CCc1ccccc1)C(=O)Nc1cc(C)on1 (configuration not stated) | -3.68% | -7.75% | -1.78% | 104% | 95.7% | 1.33% | 6.71%
3 | CNc1oc(-c2ccccc2)nc1C#N | 1.34% | 21.3% | 2.14% | 101% | 102% | -0.58% | 5.84%
4 | O=C(NC1CCCC1)C1C2C=CC3(CN(Cc4cccs4)C(=O)C13)O2 (configuration not stated) | -17.8% | -17.1% | -1.96% | 94.8% | 101% | 0.615% | 5%
5 | COc1ccc(CSc2nncn2N)cc1Br | 8.95% | 5.08% | -2.01% | 101% | 90.8% | 1.08% | 0.88%
6 | N#CCCn1c(C(C#N)(CCC#N)CCC#N)nc2ccccc21 | 5.8% | 5.04% | -0.72% | 96.5% | 99.4% | 1.6% | 1.63%
7 | CCOc1ccc(-c2nc(CSc3nncs3)cs2)cc1OC | 4.37% | 16.2% | -3.61% | 84.1% | 82% | 0.655% | 5.42%
8 | COc1ccc(NC(=O)Nc2cccc3cccnc23)cc1 | -3.3% | -0.385% | -4.59% | 88.5% | 78% | -0.39% | 0.21%
9 | Cc1c(N2C(=O)CSC23C(=O)Nc2ccccc23)c(=O)n(-c2ccccc2)n1C (configuration not stated) | -10.1% | -11.7% | -3.38% | 90.4% | 91.8% | 3.84% | 3.91%
10 | COc1c(C)cc(Br)cc1C(=O)Nc1cccc(-c2nc3ncccc3o2)c1 | -0.485% | 15% | -4.84% | 55.6% | 46.5% | 2.24% | 7.82%
11 | COc1ccc(NC(=O)C2=C(C)NC(=O)NC2c2cccc(OC)c2OC)c(OC)c1 (configuration not stated) | -15.4% | -22.3% | 0.09% | 103% | 103% | 0.405% | -1.04%
12 | CCOC(=O)C1CCN(S(=O)(=O)c2cccc3nonc23)CC1 | -5.04% | -10.7% | 0.01% | 100% | 96.8% | 1.46% | -1.5%
13 | O=C(c1ccc(Cn2c(=O)[nH]c3ccccc3c2=O)cc1)N1CCN(c2ccccn2)CC1 | -11.8% | -8.79% | -2.12% | 93.1% | 78.6% | 0.23% | 8.38%
14 | COc1ccccc1C(=O)n1nc(-c2cccnc2)nc1N | -10.2% | -5.6% | -0.72% | 106% | 105% | 2.24% | 0.59%
15 | COc1ccc(C2C(C(=O)Nc3cccc(C)n3)c3ccccc3C(=O)N2C)cc1OC (configuration not stated) | 5.62% | 5.49% | -1.04% | 103% | 99.6% | -0.04% | 3.5%
16 | Cc1cc(Nc2cccc(C)c2C)n2nc(C)nc2n1 | -17% | -8.21% | -1.13% | 102% | 98.3% | 1.25% | 3.39%
17 | COC(=O)C(C(=O)OC)C(C(C)C)C(C(=O)OC)C(=O)OC | -8.23% | -9.04% | -1.49% | 101% | 98.2% | 1.07% | 3.68%
18 | CSCC[C@@H](C(=O)Nc1ccc2c(c1)OCCO2)N1Cc2ccccc2C1=O | 3.3% | 1.73% | -2.91% | 99.3% | 92.3% | 0.83% | 4.13%

Row | SMILES | growth inhibition [1] | growth inhibition [2] | viability increase [3] | viability [4] | viability [5] | inhibition [6] | RAM network inhibition [7]
19 | NC(=O)c1ccc(N2CCCCC2)c(N2C(=O)CCC2=O)c1 | -4.77% | -17.9% | -0.03% | 102% | 94.6% | 2.69% | 2.67%
20 | Cc1cc(-n2nc(C)cc2C)nc(NS(=O)(=O)c2ccccc2)n1 | -11.4% | -20.8% | -2.09% | 94.8% | 94.3% | 2.98% | 4.2%
21 | CCn1nnc(NC(=O)c2ccc(C(C)(C)C)cc2)n1 | -24.7% | -6.88% | -0.53% | 90.2% | 90.9% | 1.79% | -0.37%
22 | O=c1c(/C=N/O)c(Nc2ccccc2)nc2ccccn12 | -10.8% | 10.2% | -6.27% | 93.8% | 76.5% | 0.56% | 4.18%
23 | CCOC(=O)C(C(=O)OCC)c1cc(Br)c2noc3c2c1C(=O)c1ccccc1-3 | -15.6% | -3.25% | -8.25% | 1.06% (active) | 1.23% (active) | 1.65% | 1.87%
24 | COC(=O)C(C)Sc1nnc(Cc2cc(=O)[nH]c(=O)[nH]2)n1-c1ccc(Cl)cc1 (configuration not stated) | -13.7% | -7.63% | -1.15% | 104% | 95.6% | 1.97% | 1%
25 | COc1ccc(S(=O)(=O)N2Cc3ccccc3CC2C(=O)O)cc1OC (configuration not stated) | 6.5% | 3.09% | 0.39% | 104% | 96.1% | 1.33% | 5.1%
26 | O=C(NCc1ccccc1)c1ccc2c(c1)OCCO2 | 3.26% | 5.53% | -1.83% | 101% | 101% | 1.48% | 0.51%
27 | Cc1cc2cc(CCNC(=O)CC(C)(C)C)c(=O)[nH]c2cc1C | -11.3% | -21% | -0.18% | 101% | 98.7% | 2.57% | 5.74%
28 | Cc1cccc(NC(=O)CN(C)S(=O)(=O)c2cccc3cccnc23)c1 | 2.15% | -0.265% | 1.15% | 96.5% | 96.1% | 0.01% | -0.41%
29 | CCOC(=O)CC1=C(C#N)C(c2cccnc2)C(C(=O)OCC)=C(N)O1 (configuration not stated) | -0.965% | -12.4% | -3.12% | 104% | 99.6% | 1.98% | 8.18%
30 | CC(C)n1c(C(O)c2ccccc2)nc2ccccc21 (configuration not stated) | -5.87% | -13.6% | 0.37% | 97.6% | 88.1% | 1.4% | 4.24%
31 | Cc1occc1C(=O)NC1CCCCCC1 | -17.9% | -9.95% | -0.64% | 95.5% | 96.6% | -0.355% | -0.22%
32 | CSc1cc(/C=N/O)c(SC)s1 | -6.62% | 1.13% | -3.3% | 97.3% | 95.9% | 0.395% | -1.95%
33 | COc1ccc(OC)c2[nH]c(=O)c(CCNC(C)=O)cc12 | -6.6% | 3.73% | -0.39% | 109% | 104% | 2.21% | 1.88%
34 | Cc1cccc(C2Nc3ccccc3C(=O)N2c2ccccc2)n1 (configuration not stated) | -13.9% | -8.88% | -2.08% | 94.1% | 101% | 2.28% | 2.46%
35 | CCOC(=O)N1CCC(N2C(=O)c3cc(C(=O)NC4CCCCC4)ccc3C2O)CC1 (configuration not stated) | -2.13% | -0.895% | -3.03% | 94.5% | 88.1% | 0.045% | 3.81%
36 | O=C1CCc2cc(S(=O)(=O)NC(C(=O)NCc3cccnc3)c3ccccc3)ccc2N1 (configuration not stated) | -5.88% | 4.59% | -2.98% | 100% | 98.3% | -0.185% | 3.79%

Reference: PubChem BioAssay
